According to ChEMBL document CHEMBL3822380, “Simple avarone mimetics as selective agents against multidrug resistant cancer cells” (Eur J Med Chem, 2016):
Values after ≈ are worked out from the molar mass of the structure shown. Active and inactive are the calls of the source.

Tests used:
[1] = system: HaCaT; experiment: Cytotoxicity against human HaCaT cells after 72 hrs by MTT assay; format: cell-based; conditions: for IC50: Homo sapiens, HaCaT; for IC30: human, hacat
Outline: (§1)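 Seeding in 96-well plates at 1000 (NCI-H460), 2000 (NCI-H460/R) or 4000 (HaCaT) cells/well, treated after 24 h for 72 h. MTT at 0.4 mg/mL final, 4 h at 37 °C. Formazan dissolved in DMSO, absorbance read at 540 nm. Inhibition % = (1 − A treated/A untreated)×100. IC30 and IC50 obtained by linear regression.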

[2] = system: HaCaT; experiment: Induction of apoptosis in human HaCaT cells assessed as dead cells at 25 uM after 72 hrs by annexin-V/propidium iodide staining-based flow cytometric analysis (reference value: 2.8%); format: cell-based
[3] = system: HaCaT; experiment: Induction of apoptosis in human HaCaT cells assessed as late apoptotic/necrotic cells at 25 uM after 72 hrs by annexin-V/propidium iodide staining-based flow cytometric analysis (reference value: 0.2%); format: cell-based
[4] = system: Proteus hauseri; experiment: Antibacterial activity against Proteus hauseri ATCC 13315 by broth microdilution method; format: functional
Outline: (§2)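 Broth microdilution per NCCLS. Compounds dissolved in DMSO as 10 mg/mL stock, diluted in Mueller Hinton broth (bacteria) or Sabouraud dextrose broth (fungi). Amikacin served as the positive control for bacteria and nystatin for fungi.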

[5] = system: Staphylococcus aureus; experiment: Antibacterial activity against Staphylococcus aureus ATCC 6538 by broth microdilution method; format: functional; outline: as §2
[6] = system: NCI-H460; experiment: Induction of apoptosis in human NCI-H460 cells assessed as late apoptotic/necrotic cells at 25 uM after 72 hrs by annexin-V/propidium iodide staining-based flow cytometric analysis (reference value: 0.2%); format: functional
[7] = system: Kocuria rhizophila; experiment: Antibacterial activity against Kocuria rhizophila ATCC 9341 by broth microdilution method; format: functional; conditions: DC2201; outline: as §2
[8] = system: NCI-H460; experiment: Induction of apoptosis in multidrug resistant human NCI-H460 cells assessed as late apoptotic/necrotic cells at 25 uM after 72 hrs by annexin-V/propidium iodide staining-based flow cytometric analysis (reference value: 1%); format: functional
[9] = system: NCI-H460; experiment: Cytotoxicity against human NCI-H460 cells after 72 hrs by MTT assay; format: functional, cell-based; conditions: NCI-H460, 72 h; outline: as §1
[10] = system: Saccharomyces cerevisiae; experiment: Antifungal activity against Saccharomyces cerevisiae ATCC 9763 by broth microdilution method; format: functional; outline: as §2
[11] = system: Candida albicans; experiment: Antifungal activity against Candida albicans ATCC 10231 by broth microdilution method; format: functional; outline: as §2
[12] = Selectivity ratio of IC30/IC50 for human HaCaT cells to IC30/IC50 for multidrug resistant human NCI-H460 cells; format: ADME, cell-based; conditions: HaCaT cells versus multidrug resistant NCI-H460 cells
Outline: (§3)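 Fold threshold of 1.5 used to call selectivity to cancer cells, resistance, or selectivity to MDR cells.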

[13] = system: Micrococcus luteus; experiment: Antibacterial activity against Micrococcus luteus ATCC 10240 by broth microdilution method; format: functional; outline: as §2
[14] = system: NCI-H460; experiment: Induction of apoptosis in multidrug resistant human NCI-H460 cells assessed as early apoptotic cells at 25 uM after 72 hrs by annexin-V/propidium iodide staining-based flow cytometric analysis (reference value: 1.1%); format: functional
[15] = system: NCI-H460; experiment: Cytotoxicity against multidrug resistant human NCI-H460 cells after 72 hrs by MTT assay; format: functional, cell-based; conditions: NCI-H460, 72 h; outline: as §1
[16] = system: Micrococcus luteus; experiment: Antibacterial activity against Micrococcus luteus ATCC 4698 by broth microdilution method; format: functional; conditions: NCTC 2665; outline: as §2
[17] = system: NCI-H460; experiment: Induction of apoptosis in multidrug resistant human NCI-H460 cells assessed as dead cells at 25 uM after 72 hrs by annexin-V/propidium iodide staining-based flow cytometric analysis (reference value: 1.5%); format: functional
[18] = system: NCI-H460; experiment: Induction of superoxide anion generation in multidrug resistant human NCI-H460 cells at 25 uM after 72 hrs by DHE staining-based flow cytometric analysis relative to control; format: functional, cell-based
Outline: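 Seeded as for cell death (50,000 or 100,000 cells/well), treated 72 h at 25 µM, with CDDP 5 µM as control. Adherent cells trypsinized and loaded with 1 µM DHE for 30 min at 37 °C in the dark, then washed twice in PBS. Flow cytometry at ex 488/em 585 nm (FL2-H). Mean fluorescence intensity corrected for autofluorescence and compared with untreated control.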

[19] = system: Clostridium sporogenes; experiment: Antibacterial activity against Clostridium sporogenes ATCC 19404 by broth microdilution method; format: functional; outline: as §2
[20] = system: NCI-H460; experiment: Induction of apoptosis in human NCI-H460 cells assessed as dead cells at 25 uM after 72 hrs by annexin-V/propidium iodide staining-based flow cytometric analysis (reference value: 1.2%); format: functional
[21] = system: NCI-H460; experiment: Induction of apoptosis in multidrug resistant human NCI-H460 cells assessed as live cells at 25 uM after 72 hrs by annexin-V/propidium iodide staining-based flow cytometric analysis (reference value: 96.4%); format: functional
[22] = system: Aspergillus brasiliensis; experiment: Antifungal activity against Aspergillus brasiliensis ATCC 16404 by broth microdilution method; format: functional; outline: as §2
[23] = system: Escherichia coli; experiment: Antibacterial activity against Escherichia coli ATCC 25922 by broth microdilution method; format: functional; outline: as §2
[24] = Selectivity ratio of IC30/IC50 for human HaCaT cells to IC30/IC50 for human NCI-H460 cells; format: ADME, cell-based; conditions: HaCaT cells versus NCI-H460 cells; outline: as §3
[25] = system: Bacillus spizizenii; experiment: Antibacterial activity against Bacillus subtilis ATCC 6633 by broth microdilution method; format: functional; outline: as §2
[26] = system: NCI-H460; experiment: Induction of apoptosis in human NCI-H460 cells assessed as early apoptotic cells at 25 uM after 72 hrs by annexin-V/propidium iodide staining-based flow cytometric analysis (reference value: 0.3%); format: functional
[27] = system: HaCaT; experiment: Induction of apoptosis in human HaCaT cells assessed as early apoptotic cells at 25 uM after 72 hrs by annexin-V/propidium iodide staining-based flow cytometric analysis (reference value: 0.2%); format: cell-based
[28] = system: Salmonella enteritidis; experiment: Antibacterial activity against Salmonella enterica subsp. enterica serovar Enteritidis ATCC 13076 by broth microdilution method; format: functional; outline: as §2
[29] = Induction of apoptosis in human HaCaT cells assessed as live cells at 25 uM after 72 hrs by annexin-V/propidium iodide staining-based flow cytometric analysis (reference value: 96.8%); format: cell-based; conditions: read-out: Activity
[30] = system: Pseudomonas aeruginosa; experiment: Antibacterial activity against Pseudomonas aeruginosa ATCC 9027 by broth microdilution method; format: functional; outline: as §2
[31] = system: NCI-H460; experiment: Induction of apoptosis in human NCI-H460 cells assessed as live cells at 25 uM after 72 hrs by annexin-V/propidium iodide staining-based flow cytometric analysis (reference value: 98.3%); format: functional
[32] = system: NCI-H460; experiment: Selectivity ratio of IC30/IC50 for human NCI-H460 cells to IC30/IC50 for multidrug resistant human NCI-H460 cells; format: functional; outline: as §3

SMILES: CCCCCCCCNC1=CC(=O)C(C(C)(C)C)=CC1=O
- IC50 [1]: > 100 µM
- IC30 [1]: > 100 µM
- Activity [2]: 5.7%
- Activity [3]: 0.5%
- MIC [4]: 2150 µM (≈ 626 µg/mL)
- MIC [5]: 4300 µM (≈ 1250 µg/mL)
- Activity [6]: 1.7%
- MIC [7]: 4300 µM (≈ 1250 µg/mL)
- Activity [8]: 1.9%
- IC30 [9]: 18 µM
- IC50 [9]: 70 µM
- MIC [10]: 4300 µM (≈ 1250 µg/mL)
- MIC [11]: 4300 µM (≈ 1250 µg/mL)
- selectivity ratio [12]: ≤ 1.5
- MIC [13]: 2150 µM (≈ 626 µg/mL)
- Activity [14]: 0.2%
- IC30 [15]: 21 µM
- IC50 [15]: 65 µM
- MIC [16]: 4300 µM (≈ 1250 µg/mL)
- Activity [17]: 14%
- Activity [18]: inactive
- MIC [19]: 2150 µM (≈ 626 µg/mL)
- Activity [20]: 17.3%
- Activity [21]: 83.9%
- MIC [22]: 2150 µM (≈ 626 µg/mL)
- MIC [23]: 4300 µM (≈ 1250 µg/mL)
- selectivity ratio [24]: ≤ 1.5
- MIC [25]: 4300 µM (≈ 1250 µg/mL)
- Activity [26]: 0.1%
- Activity [27]: 0%
- MIC [28]: 2150 µM (≈ 626 µg/mL)
- viability at 72 h, 25 µM [29]: 93.8%
- MIC [30]: 2150 µM (≈ 626 µg/mL)
- Activity [31]: 80.9%

SMILES: CC(C)(C)C1=CC(=O)C(NCCc2ccccc2)=CC1=O
- IC50 [1]: > 100 µM
- IC30 [1]: > 100 µM
- Activity [2]: 8.3%
- Activity [3]: 1.7%
- MIC [4]: 2210 µM (≈ 626 µg/mL)
- Activity [6]: 5.4%
- MIC [7]: 2210 µM (≈ 626 µg/mL)
- Activity [8]: 3.6%
- IC30 [9]: 17 µM
- IC50 [9]: 35 µM
- MIC [10]: 2210 µM (≈ 626 µg/mL)
- MIC [11]: 2210 µM (≈ 626 µg/mL)
- selectivity ratio [12]: ≤ 1.5
- MIC [13]: 4420 µM (≈ 1250 µg/mL)
- Activity [14]: 1.3%
- IC30 [15]: 11 µM
- IC50 [15]: 33 µM
- MIC [16]: 2210 µM (≈ 626 µg/mL)
- Activity [17]: 14.1%
- Activity [18]: inactive
- MIC [19]: 2210 µM (≈ 626 µg/mL)
- Activity [20]: 13%
- Activity [21]: 81%
- MIC [22]: 1110 µM (≈ 313 µg/mL)
- selectivity ratio [24]: ≤ 1.5
- MIC [25]: 4420 µM (≈ 1250 µg/mL)
- Activity [26]: 0.8%
- Activity [27]: 0.8%
- MIC [28]: 4420 µM (≈ 1250 µg/mL)
- viability at 72 h, 25 µM [29]: 89.2%
- MIC [30]: 2210 µM (≈ 626 µg/mL)
- Activity [31]: 80.8%

SMILES: CCCCNC1=CC(=O)C(C[C@]2(C)[C@@H](C)CC[C@]3(C)C(C)=CCC[C@@H]23)=CC1=O
- IC50 [1]: > 100 µM
- IC30 [1]: 86 µM
- selectivity ratio [32]: <=1.5
- IC30 [9]: 91 µM
- IC50 [9]: > 100 µM
- selectivity ratio [12]: ≤ 1.5
- IC30 [15]: 24 µM
- IC50 [15]: > 100 µM
- selectivity ratio [24]: ≤ 1.5

SMILES: CCCCNC1=CC(=O)C=C(C[C@]2(C)[C@@H](C)CC[C@]3(C)C(C)=CCC[C@@H]23)C1=O
- IC50 [1]: 16 µM
- IC30 [1]: 11 µM
- selectivity ratio [32]: <=1.5
- IC30 [9]: 9 µM
- IC50 [9]: 16 µM
- IC30 [15]: 3 µM
- IC50 [15]: 6 µM

SMILES: CCNC1=CC(=O)C(C(C)(C)C)=CC1=O
- IC50 [1]: 75 µM
- IC30 [1]: 50 µM
- MIC [4]: 1510 µM (≈ 313 µg/mL)
- MIC [5]: 96 µM (≈ 19.9 µg/mL)
- MIC [7]: 758 µM (≈ 157 µg/mL)
- IC30 [9]: 45 µM
- IC50 [9]: 64 µM
- MIC [10]: 3020 µM (≈ 626 µg/mL)
- MIC [11]: 1510 µM (≈ 313 µg/mL)
- MIC [13]: 48 µM (≈ 9.95 µg/mL)
- IC30 [15]: 45 µM
- IC50 [15]: 65 µM
- MIC [16]: 1510 µM (≈ 313 µg/mL)
- MIC [19]: 1510 µM (≈ 313 µg/mL)
- MIC [22]: 381 µM (≈ 79 µg/mL)
- MIC [23]: 188 µM (≈ 39 µg/mL)
- MIC [25]: 1510 µM (≈ 313 µg/mL)
- MIC [28]: 758 µM (≈ 157 µg/mL)
- MIC [30]: 3020 µM (≈ 626 µg/mL)

SMILES: CCNC1=CC(=O)C=C(C(C)(C)C)C1=O
- IC50 [1]: 30 µM
- IC30 [1]: 22 µM
- MIC [4]: 758 µM (≈ 157 µg/mL)
- MIC [5]: 24 µM (≈ 4.97 µg/mL)
- MIC [7]: 381 µM (≈ 79 µg/mL)
- IC30 [9]: 4 µM
- IC50 [9]: 13 µM
- MIC [10]: 1510 µM (≈ 313 µg/mL)
- MIC [11]: 1510 µM (≈ 313 µg/mL)
- selectivity ratio [12]: ≤ 1.5
- MIC [13]: 24 µM (≈ 4.97 µg/mL)
- IC30 [15]: 5 µM
- IC50 [15]: 14 µM
- MIC [16]: 758 µM (≈ 157 µg/mL)
- MIC [19]: 758 µM (≈ 157 µg/mL)
- MIC [22]: 48 µM (≈ 9.95 µg/mL)
- MIC [23]: 24 µM (≈ 4.97 µg/mL)
- selectivity ratio [24]: ≤ 1.5
- MIC [25]: 758 µM (≈ 157 µg/mL)
- MIC [28]: 381 µM (≈ 79 µg/mL)
- MIC [30]: 758 µM (≈ 157 µg/mL)
